Screening data as filed in PubChem.
C2C12 statin = suppressors of statin myotoxicity in C2C12 myotubes, primary screen, cell-based, single point, plate reader. rescue of ATP level, % at 7.49 µM. C2C12 myotubes + simvastatin, ATP luminescence, 48 h; scaled: DMSO 0, geranylgeraniol control 100. 330,000 tested, 0.78% active. AID 602340, 2012;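 active = mean ATP rescue above about 67%, or every replicate alone reaching that limit, limit read from the data, passing the limit was not always enough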;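 note: myotubes were challenged with 10 µM simvastatin during compound exposure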
FN deposit inh = inhibitors of fibronectin matrix deposition, primary screen, AH1F cells, Alexa488-fibronectin fluorescence, plate reader; AID 743247, 2014; AH1F fibroblasts, overnight; 350,000 tested, 0.086% active; inhibition, % at 12.6 µM;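 active = mean inhibition across replicates of 30% or more, regardless of how many single replicates reach that level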
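Assay system: AH1F fibroblasts assembling fluorescent fibronectin matrix; Amount: 10000 AH1F cells per well; Buffer or medium: DMEM, 2% serum; Probe or stimulus: Alexa488-fibronectin, 24 nM final in well; Doses: single compound dose, delivered by pin transfer; Incubation: 1 h adhesion, overnight exposure; Measured by: fluorescence 485/525 nm; Read-out: fibronectin deposition inhibition.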
SIRT5 inh = SIRT5 desuccinylase inhibitors, primary screen, biochemical, fluorescence imaging, single point, set 5. NAD-dependent protein deacylase sirtuin-5, mitochondrial (Homo sapiens), Q9NXA8. Purified SirT5, succinyl-peptide AMC, trypsin-coupled fluorescence. inhibition, % at 15 µM. 330,000 tested, 1.1% active. AID 652115, 2013; in the data active = inhibition above about 15%
FGF22 binding = binders of human FGF22 protein, primary screen, FGF22 synaptogenesis inhibitor project, biophysical, thermal shift, single point. Fibroblast growth factor 22 (Homo sapiens), Q9HCT0. recombinant FGF22 thermal shift, SYPRO orange fluorescence; percent of sucrose octasulfate shift, DMSO zero. activity (Tm shift, normalised), % at 9.99 µM. 340,000 tested, 1.5% active;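 active = mean Tm shift, scaled 0 neutral to 100 positive control, at about 1.3% or above, every replicate too, limit read from the data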
E-sel inducer = E-selectin induction in HUVECs, primary screen, imaging, HUVEC, immunofluorescence imaging, single point; P16581; normalized: neutral wells 0, TNF-alpha wells 100; activation, % at 7.58 µM; 260,000 tested, 0.37% active; AID 686992, 2013;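 active = mean E-selectin-positive cell signal at least 10% of the positive control, reached in at least 60% of replicates, without over 20% cell loss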
Target sequence (P16581 whole entry, looked up): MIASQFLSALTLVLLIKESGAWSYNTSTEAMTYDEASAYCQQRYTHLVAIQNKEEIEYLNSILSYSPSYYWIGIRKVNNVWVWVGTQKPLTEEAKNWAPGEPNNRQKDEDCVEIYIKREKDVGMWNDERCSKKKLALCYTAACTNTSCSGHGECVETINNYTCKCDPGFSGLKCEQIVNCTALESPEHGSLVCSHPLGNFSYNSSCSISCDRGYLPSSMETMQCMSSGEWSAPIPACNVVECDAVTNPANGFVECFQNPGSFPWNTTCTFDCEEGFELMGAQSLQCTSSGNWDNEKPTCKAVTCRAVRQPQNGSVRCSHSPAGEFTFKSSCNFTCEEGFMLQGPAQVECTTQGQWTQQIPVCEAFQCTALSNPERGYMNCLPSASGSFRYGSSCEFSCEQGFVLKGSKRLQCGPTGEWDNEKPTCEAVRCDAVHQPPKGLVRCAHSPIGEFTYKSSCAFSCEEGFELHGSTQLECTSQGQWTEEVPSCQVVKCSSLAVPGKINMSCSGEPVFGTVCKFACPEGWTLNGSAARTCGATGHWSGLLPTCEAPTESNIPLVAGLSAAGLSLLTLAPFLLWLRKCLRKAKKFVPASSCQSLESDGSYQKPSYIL
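Assay system: HUVEC primary endothelial cells. Input: 3,000 HUVEC seeded per well. Doses: one compound dose added by pin transfer. Read-out basis: % PE-positive cells. Benchmarks: TNF-alpha high, DMSO low. Detection: immunofluorescence imaging. Buffer or medium: EGM-2, gelatin.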
rRNA inh HTS = reduced GFP signal of wild-type E. coli, primary screen, bacterial rRNA inhibitor project, GFP/RFP fluorescence, OD600, single point; E. coli WT GFP vs humanized-ribosome RFP mutants, 24 h; stronger effect = lower value; DMSO median 0, no signal -100; GFP signal change (wild-type ribosome), % (concentration not given with the values); 350,000 tested, 1.6% active; AID 720706, 2013;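 active = significant combined selectivity score with lowered wild-type GFP, culture density cut under 30%, mutant RFP and density less affected; inactive = any of these conditions unmet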
Numbers stand for hits; – = inactive; ? = inconclusive; · = not tested or not shown. Rows were chosen to be rich in hits. Some 4% of all compounds tested hit in one or more screens of this group.

SMILES	C2C12 statin	FN deposit inh	SIRT5 inh	FGF22 binding	E-sel inducer	rRNA inh HTS
Cc1noc(C)c1NC(=O)Nc1ccc2c(c1)C(=O)N([C@H](C)CO)C[C@@H](C)[C@@H](CN(C)S(=O)(=O)c1cn(C)cn1)O2	–	·	–	–	–	–
CCC(CC)NC(=O)COC(=O)CCC(=O)c1cccs1	·	–	–	43	–	–
CC1CCN(S(=O)(=O)c2ccc(C(=O)N(C)C3CCS(=O)(=O)C3)cc2)CC1 (stereo not given)	–	–	24.9	–	–	–
C[C@H](CO)N1C[C@H](C)[C@@H](CN(C)S(=O)(=O)c2ccccc2)OCCCC[C@H](C)Oc2ccc(N(C)C)cc2C1=O	91.6	·	–	·	–	–
Cc1csc(NC(=O)CSCC(=O)O)c1-c1nc2ccccc2s1	·	–	–	–	–	-50.7
C[C@@H]1CN([C@H](C)CO)S(=O)(=O)c2ccc(/C=C/c3ccccc3)cc2O[C@@H]1CN(C)C(=O)NC1CCCC1	?	–	21	–	–	–
CNC(=O)CSc1nc2c([nH]c3ccccc32)c(=O)n1CCOC	·	–	–	43.9	·	–
COc1ccc(S(=O)(=O)N(C)C[C@@H]2Oc3ccc(NS(=O)(=O)c4ccc(F)cc4)cc3C(=O)N([C@H](C)CO)C[C@H]2C)cc1	–	·	–	–	–	–
O=C(COC(=O)/C=C/c1cccc([N+](=O)[O-])c1)NCc1ccco1	·	·	–	–	·	–
CN(C)C(=O)c1ccc(-c2ccc([C@@H]3[C@H](CO)N4CCCCN(C(=O)C5CCC5)C[C@@H]34)cc2)cc1	·	·	–	–	·	·
CC(C)[C@@H](C)NC(=O)N(C)C[C@H]1OCc2ccccc2-c2c(n(C)c3ccccc23)C(=O)N([C@H](C)CO)C[C@@H]1C	·	–	–	–	–	–
c1ccc(-n2c(SCc3ccncc3)nnc2-c2ccco2)cc1	–	·	·	·	·	·
Cc1ccccc1-c1nc(CS(=O)(=O)CC(=O)NCCCN2CCCC2)c(C)o1	–	–	16.6	–	–	–
CCn1c(SCc2ccc(Cl)cc2)nc2nc3c(cc2c1=O)CCCC3	·	–	–	–	·	-22.2
C[C@@H]1CN([C@@H](C)CO)C(=O)c2cc(NC(=O)c3ccccc3)ccc2O[C@@H](C)CCCCO[C@@H]1CN(C)C(=O)Nc1cccc2ccccc12	·	–	–	–	·	–
O=C(Nc1cccc2cccnc12)c1ccccc1Cl	–	–	–	–	–	–
CC(C)NC(=O)Nc1ccc2c(c1)C(=O)N([C@@H](C)CO)C[C@@H](C)[C@@H](CN(C)Cc1ccc(C(=O)O)cc1)O2	–	·	–	–	–	–
C[C@H](CO)N1C[C@H](C)[C@H](CN(C)C(=O)NC2CCCC2)Oc2cc(/C=C/c3ccccc3)ccc2S1(=O)=O	–	–	16	–	–	–
Cc1ccc2nc(CSc3nnc(-c4ccco4)n3-c3ccccc3)cc(=O)n2c1	–	–	·	·	·	·
O=C(COC(=O)C12CC3CC(CC(O)(C3)C1)C2)NCCc1ccc(Cl)cc1	·	–	–	–	–	-20
O=C(NCC[C@H]1CC[C@@H](NS(=O)(=O)c2ccccc2F)[C@H](CO)O1)c1ccc(F)cc1	–	–	–	–	–	–
NNC(=O)CSCc1nc(-c2ccc(Cl)cc2)cs1	·	–	–	–	–	-27.4
COc1ccccc1C(=O)Nc1ccc(S(=O)(=O)N2CCCCC2c2cccnc2)cc1 (stereo not given)	·	–	–	–	·	-22.4
CC(C)C[C@H]1CN=C(Nc2ccccc2)N1CCCCc1ccccc1	104.6	–	–	–	–	–
Cc1nnc(Nc2ccc(O)cc2)[nH]c1=O	107	–	–	–	·	–
SMILES	C2C12 statin	FN deposit inh	SIRT5 inh	FGF22 binding	E-sel inducer	rRNA inh HTS
CC(C)c1c(O)ccc2c1CC[C@H]1C(C)(C)CCC[C@]21C	–	–	–	–	–	-14.3
O=S(=O)(N[C@@H]1CC[C@H](CCn2cc(Cc3ccccc3)nn2)O[C@H]1CO)c1ccccc1F	–	–	–	–	–	–
CCN(CC)S(=O)(=O)c1ccc(-n2c(=O)c(C(C)C)c(C)n2C)cc1	87	–	–	–	–	–
CCn1c(SCC(=O)NCc2cccs2)nnc1-c1ccco1	105	–	·	·	·	·
N#CNC(=Nc1cccc(F)c1)SCc1ccccc1	·	–	–	44	–	–
S=C1NC2(CCCCC2)NN1c1ccccc1	–	–	–	–	–	–
Cc1c(C(=O)NCc2ccco2)oc2ccccc12	–	–	–	–	48	–
CC(C)(C)c1ccc(NC(=O)N2CCCN(c3ccc([N+](=O)[O-])cn3)CC2)cc1	–	–	·	–	76	–
COc1cccc(OCCSc2nnc3sc4ccccc4n23)c1	–	·	·	·	·	·
COc1cc(OC)c(C(=O)OCC(=O)N(Cc2ccccc2)C(C)(C)C)cc1OC	·	–	–	–	–	-29.9
Cc1cc(C)c(C)c(S(=O)(=O)NCC(=O)N2CCCC2)c1C	115	–	·	·	·	·
O=C(O)CCC(=O)OCC1CCCCC1	114	–	–	·	·	–
CC(C)NC(=O)N(C)C[C@H]1Oc2ccc(NC(=O)Cn3cnnn3)cc2C(=O)N([C@H](C)CO)C[C@H]1C	·	·	·	·	–	–
Cc1ccc(S(=O)(=O)Nc2nc(C)c(C(=O)NN)s2)cc1	·	–	–	–	–	–
N=C1S/C(=C\c2ccco2)C(=O)N1c1ccc2c(c1)OCO2	–	–	–	–	·	-43
CCCS(=O)(=O)c1c(S(=O)(=O)CCC)c2c(C)cccn2c1C(=O)N/N=C/c1cc(O)cc(O)c1	–	–	·	–	–	-20.9
N#C/C(=C\c1cccnc1)C(=O)Nc1ccc(C(=O)O)cc1	·	–	–	43	–	–
